Measurements reported in ChEMBL document CHEMBL4138201, “Synthesis and biological evaluation of sulfur-containing shikonin oxime derivatives as potential antineoplastic agents” (Eur J Med Chem, 2018).

Experiments:
[1] = Cytotoxicity against human HSF cells after 48 hrs by MTT assay; format: cell-based
Procedure, shortened: (§1)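 MTT colorimetric assay. Shikonin and 5-fluorouracil served as reference agents. IC₅₀ obtained by linear regression of each compound's concentration–response curve.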

HCT-15 = experiment: Cytotoxicity against human HCT15 cells after 48 hrs by MTT assay; format: functional, cell-based; details: HCT-15, 48 h; procedure, shortened: as §1
MCF7 = experiment: Cytotoxicity against human MCF7 cells after 48 hrs by MTT assay; format: functional, cell-based; details: MCF7, 48 h; procedure, shortened: as §1
MGC-803 = experiment: Cytotoxicity against human MGC803 cells after 48 hrs by MTT assay; format: functional, cell-based; details: MGC-803, 48 h; procedure, shortened: as §1
Bel-7402 = experiment: Cytotoxicity against human Bel7402 cells after 48 hrs by MTT assay; format: functional, cell-based; details: Bel-7402, 48 h; procedure, shortened: as §1

Compound	IC50 [1] [µM]	IC50 (HCT-15) [nM]	IC50 (MCF7) [µM]	IC50 (MGC-803) [µM]	IC50 (Bel-7402) [µM]
COc1cc(C(CC=C(C)C)SC(=O)c2ccncc2)c(OC)c2c1/C(=N/O)C=C/C2=N\O (stereo not given)	> 50	7320	> 50	19.4	26.8
COc1cc(C(CC=C(C)C)SC(=O)c2cccc(Cl)c2)c(OC)c2c1/C(=N/O)C=C/C2=N\O (stereo not given)	> 50	2640	42.9	8.73	12.1
COc1ccccc1C(=O)SC(CC=C(C)C)c1cc(OC)c2c(c1OC)/C(=N/O)C=C/C2=N\O (stereo not given)	> 50	890	19.8	1.37	1.06
COc1cc(C(CC=C(C)C)SC(=O)c2ccc([N+](=O)[O-])cc2)c(OC)c2c1/C(=N/O)C=C/C2=N\O (stereo not given)	> 50	5090	44.7	9.3	12.6
COc1ccc(C(=O)S[C@H](CC=C(C)C)c2cc(OC)c3c(c2OC)/C(=N/O)C=C/C3=N\O)cc1OC	> 50	840	19.5	1.57	1.16
COc1cc(C(CC=C(C)C)SC/C=C(\C)CC/C=C(\C)CCC=C(C)C)c(OC)c2c1/C(=N/O)C=C/C2=N\O (stereo not given)	> 50	5960	37.4	9.98	14.7
CCCCCCCCCCSC(CC=C(C)C)c1cc(OC)c2c(c1OC)/C(=N/O)C=C/C2=N\O (stereo not given)	> 50	7430	48.3	19.2	25.4
COc1cc(C(CC=C(C)C)SCC=C(C)C)c(OC)c2c1/C(=N/O)C=C/C2=N\O (stereo not given)	> 50	3800	33.7	7.05	12.6
CCCCCCCSC(CC=C(C)C)c1cc(OC)c2c(c1OC)/C(=N/O)C=C/C2=N\O (stereo not given)	> 50	1970	30.6	5.51	8.15
COc1cc(C(CC=C(C)C)SC(=O)c2ccccc2)c(OC)c2c1/C(=N/O)C=C/C2=N\O (stereo not given)	> 50	630	17.4	1.28	1.2
CCC(=O)SC(CC=C(C)C)c1cc(OC)c2c(c1OC)/C(=N/O)C=C/C2=N\O (stereo not given)	> 50	1350	26.1	3.06	2.73
COc1cc(C(CC=C(C)C)SC(=O)c2cccnc2)c(OC)c2c1/C(=N/O)C=C/C2=N\O (stereo not given)	> 50	3450	37.5	7.56	10.2
CCSC(CC=C(C)C)c1cc(OC)c2c(c1OC)/C(=N/O)C=C/C2=N\O (stereo not given)	> 50	7150	44.2	12.5	20.1
COc1cc([C@H](CC=C(C)C)SCCC(C)C)c(OC)c2c1/C(=N/O)C=C/C2=N\O	> 50	920	26.3	3.12	4.85
COc1cc(C(CC=C(C)C)SC(=O)C=C(C)C)c(OC)c2c1/C(=N/O)C=C/C2=N\O (stereo not given)	> 50	1560	29.9	3.96	4.53
COc1cc(C(CC=C(C)C)SC(C)=O)c(OC)c2c1/C(=N/O)C=C/C2=N\O (stereo not given)	> 50	1220	23.5	2.49	3.65
COc1cc(C(=O)S[C@H](CC=C(C)C)c2cc(OC)c3c(c2OC)/C(=N/O)C=C/C3=N\O)cc(OC)c1OC	> 50	570	12.8	1.18	0.97
COc1cc(C(CC=C(C)C)SC(=O)c2ccc(C(F)(F)F)cc2)c(OC)c2c1/C(=N/O)C=C/C2=N\O (stereo not given)	> 50	2750	30.5	5.97	7.12
COc1cc(C(CC=C(C)C)SC(=O)c2cccs2)c(OC)c2c1/C(=N/O)C=C/C2=N\O (stereo not given)	> 50	1360	23.8	2.75	3.04
CCCCCCCCSC(CC=C(C)C)c1cc(OC)c2c(c1OC)/C(=N/O)C=C/C2=N\O (stereo not given)	> 50	1250	25.7	2.29	6.37
CCCCCCSC(CC=C(C)C)c1cc(OC)c2c(c1OC)/C(=N/O)C=C/C2=N\O (stereo not given)	> 50	3460	34.6	6.73	11.7
COc1ccc(C(=O)S[C@@H](CC=C(C)C)c2cc(OC)c3c(c2OC)/C(=N/O)C=C/C3=N\O)cc1OC	> 50	380	15.2	1.12	0.85

Compound	IC50 [1] [µM]	IC50 (HCT-15) [nM]	IC50 (MCF7) [µM]	IC50 (MGC-803) [µM]	IC50 (Bel-7402) [µM]
COc1cc(C(CC=C(C)C)SC(=O)c2cccc(F)c2)c(OC)c2c1/C(=N/O)C=C/C2=N\O (stereo not given)	> 50	2710	38.9	6.47	8.9
COc1cc(C(=O)S[C@@H](CC=C(C)C)c2cc(OC)c3c(c2OC)/C(=N/O)C=C/C3=N\O)cc(OC)c1OC	> 50	340	11.8	0.97	0.63
COc1cc(C(CC=C(C)C)SC(=O)c2ccc(F)cc2)c(OC)c2c1/C(=N/O)C=C/C2=N\O (stereo not given)	> 50	700	20.5	1.28	0.89
CCCCCCCCCCCCSC(CC=C(C)C)c1cc(OC)c2c(c1OC)/C(=N/O)C=C/C2=N\O (stereo not given)	> 50	14700	> 50	31.6	34.3
COc1cccc(C(=O)SC(CC=C(C)C)c2cc(OC)c3c(c2OC)/C(=N/O)C=C/C3=N\O)c1 (stereo not given)	> 50	1670	35.2	4.25	5.54
COc1cc([C@@H](CC=C(C)C)SC(=O)c2ccccc2)c(OC)c2c1/C(=N/O)C=C/C2=N\O	> 50	1060	25.5	2.67	2.97
COc1cc([C@H](CC=C(C)C)SC(=O)c2ccccc2)c(OC)c2c1/C(=N/O)C=C/C2=N\O	> 50	590	18.1	1.26	1.48
CC(C)=CC[C@@H](O)C1=CC(=O)c2c(O)ccc(O)c2C1=O [SHIKONIN]	1.25	860	2.4	1.51	1.24
COc1cc(C(CC=C(C)C)SC(=O)c2ccc(C)cc2)c(OC)c2c1/C(=N/O)C=C/C2=N\O (stereo not given)	> 50	470	15.8	0.92	0.72
COc1cc(C(CC=C(C)C)SC(=O)c2ccccc2F)c(OC)c2c1/C(=N/O)C=C/C2=N\O (stereo not given)	> 50	620	23	1.52	1.34
O=c1[nH]cc(F)c(=O)[nH]1 [FLUOROURACIL]	> 50	7530	29	> 50	20.9
COc1cc(C(CC=C(C)C)SC(=O)c2ccc(Cl)cc2)c(OC)c2c1/C(=N/O)C=C/C2=N\O (stereo not given)	> 50	820	20.4	1.45	1.16
COc1cc([C@@H](CC=C(C)C)SCCC(C)C)c(OC)c2c1/C(=N/O)C=C/C2=N\O	> 50	1940	39.4	5.87	8.95
COc1cc(C(CC=C(C)C)SC(=O)c2ccccc2Cl)c(OC)c2c1/C(=N/O)C=C/C2=N\O (stereo not given)	> 50	530	19.2	1.69	0.87
CCCCCCCCCSC(CC=C(C)C)c1cc(OC)c2c(c1OC)/C(=N/O)C=C/C2=N\O (stereo not given)	> 50	4090	37.8	9.86	13.8
CCCCCC(=O)SC(CC=C(C)C)c1cc(OC)c2c(c1OC)/C(=N/O)C=C/C2=N\O (stereo not given)	> 50	7210	45.7	16.9	22.4
COc1cc(C(CC=C(C)C)SC(=O)c2ccco2)c(OC)c2c1/C(=N/O)C=C/C2=N\O (stereo not given)	> 50	1980	28.3	5.01	7.3
COc1cc(C(CC=C(C)C)SC(=O)c2ccc(N)cc2)c(OC)c2c1/C(=N/O)C=C/C2=N\O (stereo not given)	> 50	1680	19.4	2.45	1.26
COc1cc(C(CC=C(C)C)SC(=O)CC(C)C)c(OC)c2c1/C(=N/O)C=C/C2=N\O (stereo not given)	> 50	590	16.3	1.49	1.65
COc1cc(C(CC=C(C)C)SC(=O)c2ccc(NC(=O)OC(C)(C)C)cc2)c(OC)c2c1/C(=N/O)C=C/C2=N\O (stereo not given)	> 50	3390	32.4	6.56	9.17
CCCCSC(CC=C(C)C)c1cc(OC)c2c(c1OC)/C(=N/O)C=C/C2=N\O (stereo not given)	> 50	4370	36	9.32	12.6
